Data set [1] deals with Plasmodium berghei. Briefly: Antimalarial activity against sporozoite stage of Plasmodium berghei infected in human Huh7 cells assessed as inhibition of parasite infection pre-incubated for 24 hrs followed by parasite infection measured after 48 hrs by bioluminescence assay. Conditions: Huh-7. Type of data set: functional, organism-based.
Data set [2] has as its system Plasmodium berghei. Briefly: Antimalarial activity against sporozoite stage of Plasmodium berghei infected in human Huh7 cells assessed as remaining parasite infection at 5 uM pre-incubated for 24 hrs followed by parasite infection measured after 48 hrs by bioluminescence assay. Conditions: Huh-7.
Data set [3] concerns Plasmodium berghei. Briefly: Antimalarial activity against sporozoite stage of Plasmodium berghei ANKA infected in C57BL/6J mouse assessed as reduction in liver parasite load at 50 mg/kg/, po administered for 3 days measured after 48 hrs by qRT-PCR analysis relative to control. The arrangement: scale not given: the % may be the effect or the level left. Format: functional. The procedure, abridged:
(§1)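 C57BL/6J mice, five per group, infected iv with luciferase-expressing P. berghei ANKA sporozoites. Compound given by oral gavage in DMSO + sunflower oil 24 h before, at, and 24 h after infection; controls got vehicle. Liver load measured 48 h post-infection by qRT-PCR of P. berghei 18S rRNA normalised to mouse Hprt, as % of controls; mean of two independent experiments.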

The nature of data set [4]: Selectivity ratio of IC50 for IV to V gametocyte stage of Plasmodium falciparum 3D7elo1-pfs16-CBG99 to IC50 for sporozoite stage of Plasmodium berghei infected in human Huh7. Type of data set: functional, Huh-7.
Data set [5] deals with Plasmodium berghei. The experiment in a line: Antimalarial activity against sporozoite stage of Plasmodium berghei ANKA infected in C57BL/6J mouse assessed as reduction in liver parasite load at 100 mg/kg/, po administered for 3 days measured after 48 hrs by qRT-PCR analysis relative to control. Type of data set: functional. The arrangement: scale not given: the % may be the effect or the level left. Put shortly:
as §1

Data set [6] deals with Plasmodium falciparum. The experiment in a line: Antimalarial activity against 4th to 5th gametocyte stage of Plasmodium falciparum 3D7elo1-pfs16-CBG99 assessed as inhibition of gametocyte viability by luciferase reporter gene assay. Type of data set: functional, organism-based. Put shortly: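 Stage IV–V gametocytes of luciferase-expressing 3D7elo1-pfs16-CBG99 strain (CBG99 under pfs16 promoter); luciferase activity as viability read-out. Viability = 100×(treated−blank)/(untreated−blank), blank = 100 nM epoxomicin-treated sample. Epoxomicin and dihydroartemisinin as positive controls. IC50 from nonlinear regression of dose–response; mean of three experiments in duplicate.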

Data set [7] concerns Salmonella typhimurium. Briefly: Mutagenic activity in Salmonella typhimurium TA100 at 500 ug/ml by Ames test in absence of S9 fractions. Format: toxicity, organism-based. Conditions: salmonella enterica subsp. enterica serovar typhimurium. The procedure, abridged:
(§2)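 Ames test in Salmonella typhimurium TA98 and TA100 at 500 μg/mL, with and without S9.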

Data set [8] deals with Plasmodium berghei. Briefly: Antimalarial activity against Plasmodium berghei ANKA infected in C57Bl6 mouse at 20 mg/kg/day, po on days 3 to 5 by Thompson test. Type of data set: functional.
The nature of data set [9]: Half life in mouse liver microsomes at 1 uM by LC-MS/MS analysis. Format: ADME.
The test system of data set [10] is HepG2. Briefly: Cytotoxicity against human HepG2 cells after 48 hrs by MTT assay. Type of data set: cell-based. Conditions: HepG2, 48 h.
A short description of data set [11]: Inhibition of beta hematin formation measured as hemin equivalent after 18 hrs. Type of data set: physicochemical. Put shortly: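 Hemin (16 mM in DMSO) mixed with compound at 0.125–5 mol equiv to hemin, plus water and 8 M acetate buffer pH 5.2, 25% DMSO final. Incubated 18 h at 37 °C. Pellet washed with DMSO, dissolved in 0.1 M NaOH, absorbance read at 405 nm (corrected at 670 nm) against a hemin calibration.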

The subject of data set [12] is Plasmodium berghei. The experiment in a line: Antimalarial activity against Plasmodium berghei ANKA infected in C57Bl6 mouse assessed as curative effect at 20 to 40 mg/kg/day, po administered for day 3 to 5 by Thompson test.
Data set [13] concerns Salmonella typhimurium. The experiment in a line: Mutagenic activity in Salmonella typhimurium TA98 at 500 ug/ml by Ames test in absence of S9 fractions. Type of data set: toxicity, organism-based. To be noted: salmonella enterica subsp. enterica serovar typhimurium. The procedure, abridged: as §2
The subject of data set [14] is Plasmodium berghei. Briefly: Antimalarial activity against Plasmodium berghei ANKA infected in po dosed C57Bl6 mouse administered on day 3 to 5 by Thompson test. Type of data set: functional. Put shortly: (§3)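 Modified Thompson test: C57Bl6 female mice inoculated intraperitoneally on day 0 with 1×10^6 P. berghei ANKA-infected erythrocytes; compound suspended in 0.5% hydroxyethylcellulose–0.1% Tween 80, given orally once daily on days 3, 4 and 5 post infection. Parasitemia by Giemsa-stained thin tail-blood smears on days 0, 3, 6, 10, 13, 17, 20, 24, 27, 31. Cure = survival without parasitemia to day 31.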

In data set [15] the test system is Salmonella typhimurium. Briefly: Mutagenic activity in Salmonella typhimurium TA100 at 500 ug/ml by Ames test in presence of S9 fractions. Format: toxicity, organism-based, S9 Fraction. Conditions: salmonella enterica subsp. enterica serovar typhimurium. Put shortly:
as §2

The target of data set [16] is Voltage-gated inwardly rectifying potassium channel KCNH2 (Homo sapiens, UniProt Q12809). Briefly: Inhibition of human ERG expressed in CHO cells by patch plate method. Format: cell-based.
Data set [17] in a line: Octanol-water partition coefficient, logP of the compound. Type of data set: physicochemical.
Data set [18] has as its system Plasmodium berghei. The experiment in a line: Antimalarial activity against Plasmodium berghei ANKA infected in C57Bl6 mouse at 160 mg/kg/day, po measured on day 3 to 5 by Thompson test. Type of data set: functional.
Data set [19] has as its system Mus musculus. The experiment in a line: Toxicity in Plasmodium berghei ANKA infected C57Bl6 mouse at 160 mg/kg/day, po administered for 3 days measured 2 times a day for 31 days. Type of data set: organism-based. To be noted: in vivo, 744 h.
A short description of data set [20]: Half life in human liver microsomes at 1 uM by LC-MS/MS analysis. Type of data set: ADME.
Data set [21] is described as follows: Selectivity index, ratio of IC50 for human HepG2 cells to IC50 for chloroquine susceptible Plasmodium falciparum D6. Format: toxicity, cell-based. Conditions: read-out: Ratio IC50.
In data set [22] the test system is Plasmodium berghei. Briefly: Antimalarial activity against Plasmodium berghei ANKA infected in C57Bl6 mouse at 10 mg/kg/day, po on days 3 to 5 by Thompson test. Format: functional.
Data set [23] deals with Plasmodium berghei. Briefly: Antimalarial activity against Plasmodium berghei ANKA infected in C57Bl6 mouse at 80 mg/kg/day, po measured on day 3 to 5 by Thompson test. Format: functional.
For data set [24], the system named is Salmonella typhimurium. Briefly: Mutagenic activity in Salmonella typhimurium TA98 at 500 ug/ml by Ames test in presence of S9 fractions. To be noted: salmonella enterica subsp. enterica serovar typhimurium. Format: toxicity, organism-based, S9 Fraction. Put shortly: as §2
Data set [25] concerns the target hERG (KCNH2) (Homo sapiens, UniProt Q12809). Briefly: Inhibition of human ERG expressed in CHO cells at 5 uM by patch plate method. Type of data set: cell-based. To be noted: CHO cells that express human ERG.
The test system of data set [26] is Plasmodium falciparum. The experiment in a line: Antimalarial activity against chloroquine-resistant Plasmodium falciparum W2 after 48 hrs by [3H]hypoxanthine incorporation assay. Type of data set: functional, organism-based. The procedure, abridged: (§4)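 P. falciparum D6 (Sierra I/UNC clone), W2 (Indochina I clone), TM91C235 (South-East Asian clone) cultured with compound; growth inhibition by [3H]hypoxanthine incorporation (modified Desjardins/Milhous method). Chloroquine, mefloquine, artemisinin as positive controls. IC50 in nM; technical triplicates, curve fits R2 0.96–1.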

The subject of data set [27] is Plasmodium falciparum. The experiment in a line: Antimalarial activity against mutidrug resistant Plasmodium falciparum TM91C235 after 48 hrs by [3H]hypoxanthine incorporation assay. Type of data set: functional, organism-based. Put shortly:
as §4

Data set [28] relates to Plasmodium berghei. Briefly: Antimalarial activity against Plasmodium berghei ANKA infected in C57Bl6 mouse at 40 mg/kg/day, po on days 3 to 5 by Thompson test. Type of data set: functional.
Data set [29] deals with Plasmodium berghei. Briefly: Antimalarial activity against Plasmodium berghei ANKA infected in C57Bl6 mouse assessed as reduction of parasitemia at 20 mg/kg/day, po administered for day 3 to 5 measured on day 6 by Thompson test. Format: functional, organism-based. The procedure, abridged:
as §3

For data set [30], the system named is Plasmodium falciparum. The experiment in a line: Antimalarial activity against chloroquine-susceptible Plasmodium falciparum D6 after 48 hrs by [3H]hypoxanthine incorporation assay. Format: functional, organism-based. The procedure, abridged: as §4

The structures appear in SMILES notation. Calls of active or inactive are those of the source. No cut-off for these calls is given here.

Sequence of hERG (KCNH2) (Q12809 whole entry): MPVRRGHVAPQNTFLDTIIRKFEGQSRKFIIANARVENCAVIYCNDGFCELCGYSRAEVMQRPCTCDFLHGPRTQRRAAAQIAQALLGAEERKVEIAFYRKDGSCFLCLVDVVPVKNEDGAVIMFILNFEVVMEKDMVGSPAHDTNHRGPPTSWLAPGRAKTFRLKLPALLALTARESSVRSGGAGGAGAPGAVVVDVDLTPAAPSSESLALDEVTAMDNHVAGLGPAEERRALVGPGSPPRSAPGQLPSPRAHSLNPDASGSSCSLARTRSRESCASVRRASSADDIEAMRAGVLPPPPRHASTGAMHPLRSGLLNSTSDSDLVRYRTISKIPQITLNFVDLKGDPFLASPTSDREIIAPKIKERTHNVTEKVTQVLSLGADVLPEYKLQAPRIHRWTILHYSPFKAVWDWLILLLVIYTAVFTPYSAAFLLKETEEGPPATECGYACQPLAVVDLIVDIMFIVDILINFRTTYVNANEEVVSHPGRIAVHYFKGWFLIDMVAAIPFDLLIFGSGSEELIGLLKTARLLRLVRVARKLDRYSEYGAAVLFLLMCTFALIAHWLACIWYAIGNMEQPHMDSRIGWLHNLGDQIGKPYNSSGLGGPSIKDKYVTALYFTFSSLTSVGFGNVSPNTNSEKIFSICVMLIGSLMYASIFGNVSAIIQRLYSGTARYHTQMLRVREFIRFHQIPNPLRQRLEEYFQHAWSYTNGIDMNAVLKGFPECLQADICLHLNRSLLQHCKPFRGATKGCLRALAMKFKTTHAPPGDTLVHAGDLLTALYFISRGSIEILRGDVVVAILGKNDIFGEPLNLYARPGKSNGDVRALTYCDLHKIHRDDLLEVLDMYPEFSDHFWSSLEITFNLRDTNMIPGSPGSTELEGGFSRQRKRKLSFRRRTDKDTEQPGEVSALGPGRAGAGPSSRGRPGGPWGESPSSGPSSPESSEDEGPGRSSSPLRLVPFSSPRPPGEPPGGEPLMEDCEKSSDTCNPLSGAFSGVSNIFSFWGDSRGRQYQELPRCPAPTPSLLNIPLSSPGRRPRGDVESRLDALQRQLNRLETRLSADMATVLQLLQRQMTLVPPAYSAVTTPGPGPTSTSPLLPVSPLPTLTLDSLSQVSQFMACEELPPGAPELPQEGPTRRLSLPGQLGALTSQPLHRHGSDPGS
Sequence of Voltage-gated inwardly rectifying potassium channel KCNH2 (Q12809 whole entry): as above

Take `CCCNC(=O)CCC(C)[C@H]1CC[C@H]2[C@@H]3[C@H](OC(C)=O)C[C@@H]4CC5(CC[C@]4(C)[C@H]3C[C@H](OC(C)=O)[C@]12C)OOC1(CCCCC1)OO5` (some centres undefined): the IC50 is 330 nM in data set [1] and 1160 nM in data set [6]. Further, the % infection at 5 µM in [2] is 0.55%. For the same molecule, the Activity was found to be 60% in data set [3] and 91% in data set [5]. Further, the “Ratio IC50” value in [4] amounted to 3.5.

Take `CC(CCNCC12CC3CC(CC(C3)C1)C2)Nc1ccnc2cc(Cl)ccc12` (centres undefined): the Activity result in [7] is “Non-toxic”; in data set [13] it was “Non-toxic”; in [14], “Dose dependent effect”; in data set [15] it was “Non-toxic”; in [19] it was “Non-toxic”; in data set [24] it was “Non-toxic”. Also, the MST was 15.2 days in data set [8]; over 31 days in data set [18]; 13 days in data set [22]; over 31 days in data set [23]; 17.2 days in data set [28]. Also, the half-life at 1 µM in data set [9] and in data set [20] was 1 h throughout. For the same molecule, the IC50 in data set [10] was 3040 nM; in data set [11], 1.84 equiv; in data set [16], over 5000 nM; in data set [1], 1000 nM; in data set [26] it was 10 nM; in data set [27] it was 10 nM. This molecule returned an IC50 in [30] of 10 nM. Moreover, the outcome in [12] was inactive. In data set [14], the MAC stood at 10 mg/kg/day. In data set [14], the MCD was 80 mg/kg/day. The molecule also came in with a logP in data set [17] of 3.85. Further, the selectivity ratio in data set [21] amounted to 305. The molecule further returned an inhibition at 5 µM in data set [25] of 11.7%. In data set [2], the % infection at 5 µM amounted to 0.1%. Besides, the result in data set [29] was Active.
